How the values were obtained:
Adenosine receptor A2a = Adenosine receptor A2a (Homo sapiens, UniProt P29274); assay: Antagonist activity at adenosine A2a receptor (unknown origin)
Adenosine receptor A1 = target: T1, Adenosine receptor A1 (Homo sapiens, UniProt P30542); assay: Antagonist activity at adenosine A1 receptor (unknown origin)
T1 sequence (P30542 whole entry): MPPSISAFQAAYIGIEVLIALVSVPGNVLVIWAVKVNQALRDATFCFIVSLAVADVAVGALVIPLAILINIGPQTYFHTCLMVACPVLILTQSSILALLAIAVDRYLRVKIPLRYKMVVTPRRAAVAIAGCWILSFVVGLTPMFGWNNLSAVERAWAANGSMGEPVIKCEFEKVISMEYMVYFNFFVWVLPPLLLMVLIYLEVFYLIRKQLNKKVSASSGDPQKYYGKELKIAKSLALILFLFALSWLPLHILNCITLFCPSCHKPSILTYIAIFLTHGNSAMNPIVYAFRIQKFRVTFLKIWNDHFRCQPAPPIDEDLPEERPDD

Rattus norvegicus [1] = assay: Anti-inflammatory activity in Sprague-Dawley rat assessed as inhibition of LPS-induced neutrophilia at 25 ug/kg, it administered as suspension with Penn-Century micro-sprayer aerosolizer dosed 1 hrs before LPS challenge and measured 5 hrs post dose; assay type: functional; conditions: inhaled or nasal
Summary of the method: (§1)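 Suspensions in PBS/0.2% Tween 80 were homogenized, with lower doses made by 1:10 dilutions. 0.2 mL was given intratracheally by MicroSprayer to isoflurane-anesthetized fasted male Sprague-Dawley rats (230–280 g). At 1 or 18 h, rats received nebulized LPS (30 mL of a 1:100 PBS dilution of 100 mg/10 mL stock) over 40 min. Four hours later, BAL neutrophils were counted by flow cytometry.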

[2] = Inhibition of PDE4 in PBMC (unknown origin) assessed as reduction in LPS-induced TNFalpha production incubated for 24 hrs by ELISA; conditions: Homo sapiens
Adenosine receptor A2b = target: T2, Adenosine receptor A2b (Homo sapiens, UniProt P29275); assay: Antagonist activity at adenosine A2b receptor (unknown origin)
T2 sequence (P29275 whole entry): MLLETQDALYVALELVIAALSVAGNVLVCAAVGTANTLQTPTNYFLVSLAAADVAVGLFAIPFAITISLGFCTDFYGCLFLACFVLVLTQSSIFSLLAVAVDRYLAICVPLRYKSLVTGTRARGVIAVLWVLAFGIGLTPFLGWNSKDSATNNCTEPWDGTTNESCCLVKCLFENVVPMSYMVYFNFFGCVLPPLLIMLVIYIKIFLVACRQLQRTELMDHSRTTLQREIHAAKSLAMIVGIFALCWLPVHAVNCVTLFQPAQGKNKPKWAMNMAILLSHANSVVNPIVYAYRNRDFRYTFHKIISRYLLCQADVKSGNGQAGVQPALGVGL

[3] = Inhibition of PDE4 in human whole blood assessed as reduction in LPS-induced TNFalpha production incubated for 24 hrs by ELISA; assay type: tissue-based
Summary of the method: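 Human whole blood was preincubated with LPS (final 1 μg/mL) for 10 min at 37 °C with rocking. 200 μL was added to wells holding increasing inhibitor concentrations in 100% DMSO. Plates were incubated 24 h at 37 °C under agitation, then placed on ice, diluted with PBS and centrifuged at 800g, 4 °C, for 15 min before TNF-α measurement.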

Rattus norvegicus [4] = assay: Anti-inflammatory activity in Sprague-Dawley rat assessed as inhibition of LPS-induced neutrophilia at 1000 ug/kg, it administered as suspension with Penn-Century micro-sprayer aerosolizer dosed 18 hrs before LPS challenge and measured 22 hrs post dose; assay type: functional; conditions: inhaled or nasal; summary of the method: as §1
Rattus norvegicus [5] = assay: Anti-inflammatory activity in Sprague-Dawley rat assessed as inhibition of LPS-induced neutrophilia at 100 ug/kg, it administered as suspension with Penn-Century micro-sprayer aerosolizer dosed 1 hrs before LPS challenge and measured 5 hrs post dose; assay type: functional; conditions: inhaled or nasal; summary of the method: as §1
Rattus norvegicus [6] = assay: Anti-inflammatory activity in Sprague-Dawley rat assessed as inhibition of LPS-induced neutrophilia at 10 to 1000 ug/kg, it administered as suspension with Penn-Century micro-sprayer aerosolizer dosed 1 hrs before LPS challenge and measured 5 hrs post dose; assay type: functional; conditions: inhaled or nasal; summary of the method: as §1
[7] = Drug metabolism in human liver S9 fraction assessed as glucuronidation in presence of PAPS and UDPGA incubated for 20 mins; assay type: ADME, subcellular; conditions: read-out: Drug metabolism
Rattus norvegicus [8] = assay: Anti-inflammatory activity in Sprague-Dawley rat assessed as inhibition of LPS-induced neutrophilia at 1000 ug/kg, it administered as dry powder with lactose carrier through Penn-Century insufflator dosed 18 hrs before LPS challenge and measured 22 hrs post dose; assay type: functional
Summary of the method: (§2)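 Compounds were micronized, comixed with lactose, and 5 mg of the mixture was insufflated intratracheally into isoflurane-anesthetized fasted male Sprague-Dawley rats (230–280 g). LPS aerosol (30 mL of a 1:100 PBS dilution of 100 mg/10 mL stock) was nebulized for 40 min at 1 or 18 h post-dose. BAL was taken 4 h later and neutrophils counted by flow cytometry. Controls: lactose alone, lactose+LPS, fluticasone (10% in lactose).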

Rattus norvegicus [9] = assay: Anti-inflammatory activity in Sprague-Dawley rat assessed as inhibition of LPS-induced neutrophilia at 1000 ug/kg, it administered as dry powder with lactose carrier through Penn-Century insufflator dosed 1 hrs before LPS challenge and measured 5 hrs post dose; assay type: functional; summary of the method: as §2
[10] = Pro-inflammatory activity in Sprague-Dawley rat assessed as induction of neutrophilia at 1000 ug/kg, it administered as dry powder with lactose carrier through Penn-Century insufflator; conditions: in vivo, inhaled_or_intranasal, 1 mg/kg
Rattus norvegicus [11] = assay: Anti-inflammatory activity in Sprague-Dawley rat assessed as inhibition of LPS-induced neutrophilia at 100 ug/kg, it administered as suspension with Penn-Century micro-sprayer aerosolizer dosed 18 hrs before LPS challenge and measured 22 hrs post dose; assay type: functional; conditions: inhaled or nasal; summary of the method: as §1
Rattus norvegicus [12] = assay: Anti-inflammatory activity in Sprague-Dawley rat assessed as inhibition of LPS-induced neutrophilia at 1000 ug/kg, it administered as suspension with Penn-Century micro-sprayer aerosolizer dosed 1 hrs before LPS challenge and measured 5 hrs post dose; assay type: functional; conditions: inhaled or nasal; summary of the method: as §1
Rattus norvegicus [13] = assay: Anti-inflammatory activity in Sprague-Dawley rat assessed as inhibition of LPS-induced neutrophilia at 300 ug/kg, it administered as suspension with Penn-Century micro-sprayer aerosolizer dosed 18 hrs before LPS challenge and measured 22 hrs post dose; assay type: functional; conditions: inhaled or nasal; summary of the method: as §1

Sequence of Adenosine receptor A2a (P29274 whole entry): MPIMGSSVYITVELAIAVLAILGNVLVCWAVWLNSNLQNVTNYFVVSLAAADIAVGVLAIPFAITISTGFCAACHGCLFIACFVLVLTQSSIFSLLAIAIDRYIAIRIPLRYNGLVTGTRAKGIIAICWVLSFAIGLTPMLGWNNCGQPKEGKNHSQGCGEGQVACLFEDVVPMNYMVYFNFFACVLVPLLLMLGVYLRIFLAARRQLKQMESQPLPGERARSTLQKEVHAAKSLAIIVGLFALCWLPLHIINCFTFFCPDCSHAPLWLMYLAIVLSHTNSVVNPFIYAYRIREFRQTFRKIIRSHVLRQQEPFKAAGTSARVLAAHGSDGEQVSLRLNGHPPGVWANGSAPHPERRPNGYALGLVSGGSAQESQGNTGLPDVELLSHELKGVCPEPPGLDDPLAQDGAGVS

Structure (SMILES)	IC50 (Adenosine receptor A2a) [µM]	IC50 (Adenosine receptor A1) [µM]	IC50 [2] [µM]	IC50 (Adenosine receptor A2b) [µM]	IC50 [3] [µM]	other results
CCOc1cc(C(=O)NC2CC2)cc(-c2cccc(-c3cc(NC(=O)Nc4c(Cl)cncc4Cl)c(=O)n(CC)n3)c2)c1	> 1	0.059	0.00024	> 1	–	inhibition in vivo at 0.025 mg/kg (Rattus norvegicus [1]): 26%
CCn1nc(-c2cccc(-c3ccc(F)c(C(=O)O)c3)c2)cc(NC(=O)Nc2c(Cl)cncc2Cl)c1=O	–	–	0.0263	–	–	–
CCn1nc(-c2cccc(-c3ccc(C(N)=O)cc3)c2)cc(NC(=O)Nc2c(Cl)cncc2Cl)c1=O	–	–	0.0002	–	0.12	–
CCn1nc(-c2cccc(-c3cccc(C(=O)NCCCCCCCN(C)CCO)c3)c2)cc(NC(=O)Nc2c(Cl)cncc2Cl)c1=O	0.041	0.013	0.00024	0.206	0.057	inhibition in vivo at 1 mg/kg (Rattus norvegicus [4]): 27%; inhibition in vivo at 0.1 mg/kg (Rattus norvegicus [5]): 79%
CCn1nc(-c2cccc(-c3cc(F)ccc3O)c2)cc(NC(=O)Nc2c(Cl)cncc2Cl)c1=O	–	–	0.00088	–	0.207	ED50 (Rattus norvegicus [6]): 0.101 mg/kg; metabolised at 20 min [7]: 8%; inhibition in vivo at 1 mg/kg (Rattus norvegicus [8]): 0%; inhibition in vivo at 1 mg/kg (Rattus norvegicus [4]): 14%; inhibition in vivo at 1 mg/kg (Rattus norvegicus [9]): 51%
CCn1nc(-c2cccc(-c3ccc(O)nc3)c2)cc(NC(=O)Nc2c(Cl)cncc2Cl)c1=O	–	–	0.0011	–	0.1	–
CCn1nc(-c2cccc(-c3cccc(C(=O)NC4CC4)c3)c2)cc(NC(=O)Nc2c(Cl)cncc2Cl)c1=O	0.033	0.01	0.0003	0.12	0.069	ED50 (Rattus norvegicus [6]): 0.024 mg/kg; inhibition in vivo at 1 mg/kg (Rattus norvegicus [8]): 42%; inhibition in vivo at 1 mg/kg (Rattus norvegicus [4]): 43%; fold change (FC) [10]: 1; inhibition in vivo at 0.1 mg/kg (Rattus norvegicus [5]): 70%; inhibition in vivo at 1 mg/kg (Rattus norvegicus [9]): 55%
CCn1nc(-c2cccc(-c3cc(C(=O)NCCN4CCOCC4)cc(C(=O)NC4CC4)c3)c2)cc(NC(=O)Nc2c(Cl)cncc2Cl)c1=O	> 1	> 1	–	> 1	–	inhibition in vivo at 0.1 mg/kg (Rattus norvegicus [11]): 29%; inhibition in vivo at 0.025 mg/kg (Rattus norvegicus [1]): 55%
CCn1nc(-c2cccc(-c3cccc(CC(=O)O)c3)c2)cc(NC(=O)Nc2c(Cl)cncc2Cl)c1=O	0.434	0.005	0.00054	0.263	0.19	metabolised at 20 min [7]: 56%; inhibition in vivo at 1 mg/kg (Rattus norvegicus [12]): 66%; inhibition in vivo at 1 mg/kg (Rattus norvegicus [4]): 16%
CCn1nc(-c2cccc(-c3cc(C(=O)NC4CC4)cc(C(=O)NC4CC4)c3)c2)cc(NC(=O)Nc2c(Cl)cncc2Cl)c1=O	> 1	0.324	0.0004	> 1	–	inhibition in vivo at 0.025 mg/kg (Rattus norvegicus [1]): 54%; inhibition in vivo at 0.3 mg/kg (Rattus norvegicus [13]): 27%
CCn1nc(-c2ccccc2)c(C(C)=O)c(Nc2ccc(C(=O)O)cc2)c1=O	–	–	0.021	–	–	–
CCn1nc(-c2cccc(-c3cc(C(=O)NCCO)cc(C(=O)NCCN4CCCCC4)c3)c2)cc(NC(=O)Nc2c(Cl)cncc2Cl)c1=O	> 1	> 1	0.00031	> 0.268	–	inhibition in vivo at 0.025 mg/kg (Rattus norvegicus [1]): 33%
CCn1nc(-c2cccc(-c3ccccc3O)c2)cc(NC(=O)Nc2c(Cl)cncc2Cl)c1=O	–	–	0.0014	–	0.075	metabolised at 20 min [7]: 1.7%
CCn1nc(-c2cccc(-c3ccc(F)cc3O)c2)cc(NC(=O)Nc2c(Cl)cncc2Cl)c1=O	–	–	0.0013	–	0.202	–
